Measured values from ChEMBL document CHEMBL3872269, “Design, synthesis and cytotoxic activities of scopoletin-isoxazole and scopoletin-pyrazole hybrids” (Bioorg Med Chem Lett, 2017).

What was measured:
[1] = Growth inhibition of human SW620 cells after 48 hrs by MTT assay; type: functional, cell-based; settings: SW-620, 48 h
Procedure, shortened: (§1)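 In vitro cytotoxicity screen on human cell lines. Value reported as IC50, the concentration causing 50% inhibition of the cells.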

[2] = Growth inhibition of human HuH7 cells after 48 hrs by MTT assay; type: functional, cell-based; settings: Huh-7, 48 h; procedure, shortened: as §1
[3] = Growth inhibition of human HCT116 cells after 48 hrs by MTT assay; type: functional, cell-based; settings: HCT-116, 48 h; procedure, shortened: as §1
[4] = Growth inhibition of human HFL1 cells after 48 hrs by MTT assay; type: cell-based; settings: HFL1, 48 h; procedure, shortened: as §1

Compound | IC50 [1] | IC50 [2] | IC50 [3] | IC50 [4]
CCN(CC)CCNC(=O)c1c(C)[nH]c(/C=C2\C(=O)Nc3ccc(F)cc32)c1C [SUNITINIB] | 6.25 µM | 3.03 µM | 5.62 µM | 
COc1cc2ccc(=O)oc2cc1OC(=O)c1c(-c2ccc(Cl)cc2)n[nH]c1C | 17.1 µM | 16.2 µM | 13.8 µM | 47 µM
COc1cc2cc(NC(=O)c3c(C)noc3-c3ccc(Cl)cc3)c(=O)oc2cc1OCCN1CCOCC1 | > 25 µM | > 25 µM | > 25 µM | 
COc1cc2ccc(=O)oc2cc1OC(=O)c1c(-c2ccccc2F)n[nH]c1C | > 25 µM | > 25 µM | > 25 µM | 
COc1cc2ccc(=O)oc2cc1OC(=O)c1c(C)noc1-c1ccc(Cl)cc1 | 12.7 µM | 12.4 µM | 10.9 µM | 42.2 µM
COc1cc2ccc(=O)oc2cc1OC(=O)c1c(C)noc1-c1ccc([N+](=O)[O-])cc1 | 9.83 µM | 8.76 µM | 9.21 µM | 90.9 µM
COc1cc2ccc(=O)oc2cc1OC(=O)c1c(C)noc1-c1ccccc1F | > 25 µM | > 25 µM | > 25 µM | 
COc1cc2ccc(=O)oc2cc1O [SCOPOLETIN] | > 25 µM | > 25 µM | > 25 µM | 
COc1cc2cc(NC(=O)c3c(C)noc3-c3ccccc3F)c(=O)oc2cc1OCCN1CCOCC1 | 13.9 µM | 14.7 µM | 15.6 µM | 68.5 µM
COc1cc2ccc(=O)oc2cc1OC(=O)c1c(C)noc1-c1ccccc1 | 23.4 µM | > 25 µM | 22.7 µM | 69.3 µM
COc1cc2cc(NC(=O)c3c(C)noc3-c3ccc([N+](=O)[O-])cc3)c(=O)oc2cc1OCCN1CCOCC1 | 10.5 µM | 12.1 µM | 10.3 µM | 74.2 µM
COc1cc2ccc(=O)oc2cc1OC(=O)c1c(-c2ccccc2)n[nH]c1C | > 25 µM | > 25 µM | > 25 µM | 
COc1cc2cc(NC(=O)c3c(C)noc3-c3ccccc3)c(=O)oc2cc1OCCN1CCOCC1 | > 25 µM | > 25 µM | 20.9 µM | 
COc1cc2ccc(=O)oc2cc1OC(=O)c1c(-c2ccc([N+](=O)[O-])cc2)n[nH]c1C | > 25 µM | > 25 µM | > 25 µM | 
